Data as given in BindingDB's records for doi:10.1021/acs.jmedchem.8b01529 (Boston University, 2019).

Biological target: DNA-(apurinic or apyrimidinic site) endonuclease (Homo sapiens, UniProt P27695)
Experiment: Inhibition of full length human APE1 assessed as reduction in endonuclease activity by measuring DNA cleavage of abasic sites using 6-FAM labelled two annealed oligonucleotides as AP site mimic substrate by fluorescence-based assay
Summary of the method: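 Purified full-length APE1 (0.25-1.25 nM) added at once to 50 nM annealed duplex: 5'-6-FAM-labelled AP-site-mimic strand paired with a quencher-labelled strand. Buffer 50 mM Tris, 1 mM MgCl2, 50 mM NaCl, pH 7.5. Compound in triplicate, 10-point 1:2 dilution from 100 μM. Fluorescence from cleavage read kinetically at five 1-min intervals. Reaction rate compared with DMSO vehicle.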

Chain of DNA-(apurinic or apyrimidinic site) endonuclease (P27695 whole entry): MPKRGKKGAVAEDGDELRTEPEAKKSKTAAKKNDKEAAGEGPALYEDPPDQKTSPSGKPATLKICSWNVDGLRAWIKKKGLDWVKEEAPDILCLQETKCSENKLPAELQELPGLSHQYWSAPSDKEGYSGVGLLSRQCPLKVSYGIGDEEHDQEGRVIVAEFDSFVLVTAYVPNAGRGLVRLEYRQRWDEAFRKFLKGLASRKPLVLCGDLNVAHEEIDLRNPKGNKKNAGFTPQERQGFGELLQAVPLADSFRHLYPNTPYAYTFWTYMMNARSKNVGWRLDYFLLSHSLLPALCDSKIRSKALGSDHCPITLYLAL

Row | IC50 [µM] | SMILES
1 | 5.4 | Cc1ccc(S(=O)(=O)n2cccc2[C@@H]2NC(=O)[C@H](Cc3c[nH]c4ccccc34)NC(=O)C(Oc3ccccc3)CCOC(=O)C/C=C/[C@@H]2C)cc1 (some centres not stated)
2 | 1.2 | Cc1ccc(S(=O)(=O)n2cccc2[C@@H]2NC(=O)[C@H](Cc3c[nH]c4ccccc34)NC(=O)C(c3ccccc3)CCOC(=O)C/C=C/[C@@H]2C)cc1 (some centres not stated)
